# Screening results deposited in PubChem BioAssay by several laboratories.
# Hits are enriched below; roughly 2.1% of the tested compounds scored in any of these assays.
# PP1 counter = PP1-alpha phosphatase inhibitors, primary screen, counter-screen for PP5 inhibitor project, biochemical, fluorescence, OMFP substrate, single point. Serine/threonine-protein phosphatase PP1-alpha catalytic subunit (Homo sapiens), P62136. purified PP1alpha. inhibition, % at 6.7 µM. actives 0.9% (n = 320,000). AID 2235, 2010;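 active = inhibition above the mean inhibition of all tested compounds plus 3 SD, computed separately for each screening campaign, cut at about 15% in these data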
# PP5 inh = PP5 phosphatase inhibitors, primary screen, biochemical, fluorescence; Serine/threonine-protein phosphatase 5 (Homo sapiens), P53041; purified PP5c, OMFP substrate fluorescence; inhibition, % at 6.7 µM; actives 0.18% (n = 320,000); AID 1987, 2009;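 active = inhibition above the campaign's mean inhibition across all tested compounds plus 3 SD, cut at about 9.5% in these data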;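 note: 0% = DMSO only and 100% = 100 µM cantharidin control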
# GSTO1 counter = inhibitors of recombinant GSTO1, primary screen, counter-screen for RBBP9 inhibitor project, biochemical, fluorescence polarization; Glutathione S-transferase omega-1 (Homo sapiens), P78417; activity-based probe fluorescence polarization; inhibition, % at 5.96 µM; actives 1.1% (n = 300,000);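 active = inhibition above the campaign mean inhibition plus 3 SD, cut at about 35% in these data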;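 note: 0% = GSTO1-1 with DMSO and 100% = wells lacking GSTO1-1 enzyme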
# Target sequence (P78417 whole entry, looked up): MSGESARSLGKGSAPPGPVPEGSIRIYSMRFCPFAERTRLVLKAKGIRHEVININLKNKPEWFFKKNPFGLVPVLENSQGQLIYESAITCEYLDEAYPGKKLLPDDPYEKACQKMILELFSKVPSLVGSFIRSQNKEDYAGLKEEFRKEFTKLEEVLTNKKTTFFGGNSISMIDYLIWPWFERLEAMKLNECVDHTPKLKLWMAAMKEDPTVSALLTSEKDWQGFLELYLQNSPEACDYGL
# Apaf1 inhib = inhibitors of human Apaf-1 apoptosome, primary screen, biochemical, DEVD-Rh110 fluorescence, uHTS; Apoptotic protease-activating factor 1 (Homo sapiens), O14727; inhibition, % at 20 µM; reconstituted apoptosome caspase-3 activity; AID 489030, 2010; actives 0.71% (n = 330,000); active = inhibition of at least 40% at 20 µM;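 note: plate controls were DMSO wells for no effect and DEVD-CHO caspase inhibitor wells for full effect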
#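 Medium: Hepes buffer, pH 7.5 / System: biochemical Apaf-1 apoptosome reconstitution / Measured by: Rh110 fluorescence, excitation 480 nm, emission 540 nm / Times: compound with Apaf-1, dATP, procaspase-3 30 min, then 50 min reaction, room temperature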
# TDP2 absorb = human TDP2 enzyme inhibitors, primary screen, biochemical, epi absorbance, recombinant enzyme; T5PNP hydrolysis, p-nitrophenol absorbance 415 nm; AID 720702, 2013; inhibition, % at 12.8 µM; actives 0.34% (n = 370,000); Tyrosyl-DNA phosphodiesterase 2 (Homo sapiens), O95551;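 active = inhibition above the mean of all tested compounds plus 3 SD, set per campaign, cut at about 25% in these data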;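 note: 0% = DMSO with enzyme and 100% = buffer with substrate but no TDP2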
# Target sequence (O95551 whole entry, looked up): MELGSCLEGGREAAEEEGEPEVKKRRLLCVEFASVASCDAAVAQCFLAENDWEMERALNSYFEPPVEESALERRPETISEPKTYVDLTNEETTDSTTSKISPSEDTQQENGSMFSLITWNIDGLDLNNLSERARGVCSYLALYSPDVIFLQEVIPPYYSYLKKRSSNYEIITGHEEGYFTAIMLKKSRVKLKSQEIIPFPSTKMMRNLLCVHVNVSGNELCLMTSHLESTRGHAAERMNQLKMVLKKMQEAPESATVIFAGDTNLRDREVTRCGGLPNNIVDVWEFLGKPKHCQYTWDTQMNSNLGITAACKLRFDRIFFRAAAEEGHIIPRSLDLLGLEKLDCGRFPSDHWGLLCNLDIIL
#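 Read-out basis: percent inhibition. System: recombinant human TDP2. Buffer or medium: Mg2+-containing Tris-HCl buffer, pH 7.5. Repeats: single replicate. Timing: reaction 2 h, 37 °C. Benchmarks: high control without enzyme, low control DMSO plus TDP2. Probe or stimulus: 5 mM T5PNP. Doses: 12.8 µM only. Measured by: epi absorbance of p-nitrophenol freed from T5PNP by hydrolysis.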
# PP1 inh confirm = PP1 phosphatase inhibitors, confirmation, biochemical, fluorescence, OMFP substrate, triplicate. actives 52% (n = 1,900). shares compounds with PP1 counter. purified PP1alpha. inhibition, % at 6.7 µM;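 active = mean PP1 inhibition above a set limit taken from the earlier primary screen, cut at about 15% in these data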
# PP5 counter = PP5 phosphatase inhibition by PP1 hits, confirmation, counter-screen for PP1 inhibitor project, biochemical, fluorescence, triplicate; inhibition, % at 6.7 µM; actives 4% (n = 1,900); shares compounds with PP1 counter; purified PP5c, OMFP fluorescence; AID 2360, 2010;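 active = mean PP5 inhibition over triplicate wells above about 9.5% taken from the earlier PP1 screen, limit read from the data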
# Numbers without * were called inactive; / = no result given.
SMILES,PP1 counter,PP5 inh,GSTO1 counter,Apaf1 inhib,TDP2 absorb,PP1 inh confirm,PP5 counter
COc1ccc(/C=C2\N=C(c3c(-c4ccccc4)noc3C)OC2=O)cc1OC,19.1*,0.7,1.8,-20.1,10.2,-3.4,-2.1
COc1ccc(Br)cc1/C(C)=N/NC1=NCCN1,1.6,0.6,-0.4,-6.0,-8.9,/,/
O=C(N/N=C/c1ccc(O)c2ncccc12)c1cccc(Br)c1,20.9*,-0.7,-34.8,-68.3,-1.4,18.1*,0.6
CN(CC(=O)Nc1ccccc1N1CCCC1)S(=O)(=O)c1ccc(F)cc1,74.3*,0.8,5.1,27.8,4.6,-19.5,-2.8
CCOC(=O)c1cnn(-c2cc(C(C)(C)C)nc3c(-c4ccccc4)c(C)nn23)c1N,-8.5,3.0,-0.8,-9.3,-7.7,/,/
CCOC(=O)c1cnc(-n2nc(C)cc2C)nc1NNc1ncc(-c2ccccc2)cn1,22.7*,3.4,-6.7,20.0,/,21.6*,-2.3
Cc1sc(NC(=O)C2C3CCC(O3)C2C(=O)O)nc1-c1ccc(CC(C)C)cc1 (centres undefined),77.8*,78.9*,4.2,14.3,-9.1,35.2*,37.9*
CCOc1ccc(N2CC(C(=O)N3CCCC3)CC2=O)cc1 (centres undefined),-1.0,0.3,5.5,4.6,-8.1,/,/
CCOc1cccc(/C=N/Nc2ccc(S(=O)(=O)N(CC)CC)cn2)c1O,30.8*,-1.3,0.3,-4.2,4.4,32.5*,-1.9
CCOC(=O)c1sc(NC(=O)CNCc2cccnc2)c(C(=O)OCC)c1C,3.2,2.1,0.5,24.5,0.5,/,/
COCCCNC(=O)CN(CCc1ccccc1)S(=O)(=O)c1ccccc1,1.2,1.5,4.9,2.5,-5.7,/,/
O=C(Nc1ccccn1)c1cc2cc([N+](=O)[O-])ccc2s1,20.7*,-2.1,-5.1,-7.5,-28.9,18.5*,-4.3
Cc1nc(S/C(=C/c2ccc(-c3cc(Cl)ccc3C)o2)C(=O)O)n[nH]1,18.8*,2.7,3.0,7.1,0.2,18.4*,1.4
O=C(Nc1cccc(NC(=O)c2cccnc2)c1)c1cccnc1,-0.8,-1.5,4.0,-13.7,/,/,/
CCOC(=O)[C@@]12CN(C(=O)OC(C)(C)C)CC=C1N(Cc1ccc(OC)cc1)C(=O)[C@H]2CC(=O)NCCCN1CCCC1=O,/,/,/,/,-2.5,/,/
O=C(/C=C/c1ccc(F)cc1)c1cc(Br)ccc1O,2.5,1.6,4.7,15.4,-2.0,/,/
C=CCN1C(=O)[C@H](CC(=O)NCCC(C)C)[C@@]2(C(=O)OCC)CCCC=C12,/,/,/,/,10.3,/,/
CCC1Nc2ncnc(N3CCN(c4ccccc4)CC3)c2N(Cc2ccc(C)cc2)C1=O (centres undefined),4.1,4.8,4.2,25.1,0.8,/,/
Cc1cc(C)c2nc(N3C(=O)C(O)=C(C(=O)c4ccco4)C3c3ccc(O)cc3)sc2c1 (centres undefined),33.6*,3.1,/,3.6,-5.9,29.7*,2.1
COc1ccc(Cc2nnc(NC(=O)Nc3ccc(F)cc3)s2)cc1,21.6*,-0.4,-13.2,-0.2,6.8,11.4,-4.7
O=C(c1cccs1)N1N=C(c2ccccc2)CC1c1ccccc1O (centres undefined),25.0*,-5.4,-12.9,23.5,14.7,18.9*,-2.6
Cc1ccc(S(=O)(=O)NCC(=O)N2CCN(c3ccccn3)CC2)cc1C,/,/,/,/,2.6,/,/
CC(C)(C)C(=O)Nc1scc(-c2ccc(-c3ccccc3)cc2)c1C(=O)O,17.6*,-5.5,2.3,10.5,13.0,8.4,1.1
O=C(c1ccc(Cn2c(=S)[nH]c3ccc(N4CCOCC4)cc3c2=O)cc1)N1CCN(c2ccc(F)cc2)CC1,17.6*,5.3,2.9,15.2,2.0,19.1*,-0.6
CN(C)Cc1cn(-c2cccc(-c3noc4c3C(=O)N(CC(=O)N3CCOCC3)CC4)c2)nn1,/,/,/,/,7.1,/,/
SMILES,PP1 counter,PP5 inh,GSTO1 counter,Apaf1 inhib,TDP2 absorb,PP1 inh confirm,PP5 counter
C[N+]1=C(N)NC2=C3CCCCC3n3c(=O)n(-c4ccccc4)c(=O)n3C2C1 (centres undefined),/,/,/,/,3.7,/,/
COc1ccccc1-c1cc(-c2ccccc2)nc(SC(C(N)=O)c2ccccc2)c1C#N (centres undefined),18.9*,2.1,-8.0,19.5,1.4,26.6*,-6.0
CC(C)C[C@H](NC1(C(=O)NC2CCCCC2)CCC1)C(=O)NCC(c1ccccc1)c1ccccc1,/,/,/,/,-4.4,/,/
O=C(Nc1ccc(F)cc1)Nc1c(-c2ccc(C(F)(F)F)cc2)nc2ncccn12,/,/,/,/,-0.4,/,/
Nc1ccc(C(=O)O)c(O)c1,-1.5,-1.1,18.3,-13.3,-1.1,/,/
COc1cnc(-c2ccccn2)nc1Sc1ccccc1,55.0*,10.8*,-4.5,11.6,9.7,48.2*,-0.6
N#Cc1c(=O)c2nc(NCCCO)ncc2n2c(=O)c3ccccc3[nH]c12,19.8*,4.8,-8.4,19.1,-8.9,16.7*,0.8
CC(=O)c1cccc(S(=O)(=O)N2CCCC(c3nc4c(nnn4Cc4cccc(Cl)c4)c(=O)[nH]3)C2)c1 (centres undefined),20.2*,2.8,4.9,30.0,3.3,15.5*,1.9
CC(=O)N[C@@H](C)CCc1ccc(Oc2ccc(OC(C)C)nc2)cc1,/,/,/,/,0.8,/,/
O=C(NCc1cccnc1)/C(=C/c1ccc(-c2cccc(Cl)c2)o1)S(=O)(=O)c1ccccc1,0.9,-0.8,0.5,17.0,-10.8,/,/
CCOc1cc(C2Nc3cccc4cccc(c34)N2)ccc1O,24.2*,4.1,23.3,14.5,/,1.9,8.4
O=C(Nc1nc(-c2ccccn2)cs1)c1ccc([N+](=O)[O-])o1,10.9,2.1,19.1,-0.7,-23.1,/,/
C/C(CC(=O)Nc1ccc(OCc2ccccc2)cc1)=N\NC(=O)C(=O)Nc1cccc(C)c1,17.9*,-2.3,-6.4,21.5,-9.8,0.1,-6.3
NC(=O)CC(NC(=O)c1ccc(Br)cc1)c1ccc(N2CCN(c3ccc(F)cc3)CC2)c([N+](=O)[O-])c1 (centres undefined),21.2*,-2.8,-1.0,18.2,-7.9,13.6,0.3
C#CCN1CC(N(C)CCOC(=O)CSc2ccccc2)CS1(=O)=O (centres undefined),/,/,/,/,4.8,/,/
O=C(CCN1C(=O)/C(=C\c2ccccc2F)SC1=S)Nc1ccc(C(=O)O)c(O)c1,20.2*,4.4,-1.2,5.5,-18.0,19.5*,2.1
CCOC(=O)c1sc(N2C(=O)C(O)=C(C(=O)c3ccco3)C2c2cccc(Cl)c2)nc1C (centres undefined),26.7*,2.1,-32.6,17.3,7.9,16.9*,-0.7
